Test results as given in ChEMBL document CHEMBL3804820, “2-hydroxyisoquinoline-1,3(2H,4H)-diones (HIDs) as human immunodeficiency virus type 1 integrase inhibitors: Influence of the alkylcarboxamide substitution of position 4” (Eur J Med Chem, 2016).
pEC50, pIC50: −log10 of the molar value. ≈ marks a conversion by molar mass, not a printed value.

Key:
MDCK-II = assay: Inhibition of human P-gp expressed in MDCK2-MDR1 cells assessed as reduction in calcien-AM efflux at 100 uM incubated for 20 mins by fluorimetry relative to control; assay type: cell-based
In short: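 P-gp efflux inhibition in MDR1-MDCKII cells with calcein AM substrate, tested up to 100.0 µM. Read as percentage inhibition of control.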

[1] = Cytotoxicity against human HepG2 cells assessed as reduction in mitochondrial membrane potential at 30 uM after 72 hrs by fluorescent image analysis relative to untreated control; assay type: cell-based; settings: read-out: INH
In short: (§1)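 Contract in vitro cytotoxicity panel covering cell number, intracellular free calcium, nuclear size, membrane permeability and mitochondrial membrane potential. Compounds tested at 1.0, 30.0 and 100.0 µM; values are percentage change versus untreated control, and IC50 where derived.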

CYP2C19 = CYP2C19 (Homo sapiens, UniProt P33261); assay: Inhibition of human recombinant CYP2C19 using CEC as substrate at 10 uM incubated for 50 mins by fluorimetry relative to control; assay type: ADME; settings: recombinant CYP2C19, probe CEC
In short: (§2)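 Recombinant CYP isoforms, each with its fluorogenic substrate: CYP1A2 and CYP2C19 with CEC, CYP2C9 and CYP2D6 with MFC, CYP3A4 with BFC. Read as percentage inhibition of control, standard contract assays.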

HepG2 [2] = assay: Cytotoxicity against human HepG2 cells assessed as increase in intracellular free calcium level at 1 uM after 72 hrs by fluorescent image analysis relative to untreated control; assay type: cell-based; settings: hepg2, 72 h; in short: as §1
HepG2 [3] = assay: Cytotoxicity against human HepG2 cells assessed as increase in intracellular free calcium level at 100 uM after 72 hrs by fluorescent image analysis relative to untreated control; assay type: cell-based; settings: hepg2, 72 h; in short: as §1
[4] = Cytotoxicity against human HepG2 cells assessed as reduction in nuclear size at 30 uM after 72 hrs by fluorescent image analysis relative to untreated control; assay type: cell-based; settings: read-out: INH; in short: as §1
[5] = test system: Human immunodeficiency virus 1; assay: Antiviral activity against HIV1 3B infected in human MT4 cells assessed as reduction in virus-induced cytopathic effect by MTT assay; assay type: functional, organism-based; settings: Human immunodeficiency virus 1, 3B
In short: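 MT-4 cells infected with 100-300 CCID50 of HIV-1 IIIB, in the presence of 5-fold serial dilutions of compound. Cytopathic effect read by MTT reduction to formazan, measured spectrophotometrically. EC50 is the concentration giving 50% protection against virus-induced CPE.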

[6] = Partition coefficient , log D of the compound in n-octanol/PBS at pH 7.4; assay type: physicochemical
In short: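 Log D measured by n-octanol/PBS partition at pH 7.4, in a standard contract assay.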

[7] = test system: Human immunodeficiency virus 1; assay: Selectivity ratio of EC50 for raltegravir resistant HIV1 harboring integrase Q148H mutant infected in human MT4 cells to EC50 for wild type HIV1 3B infected in human MT4 cells; assay type: functional
In short: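 MT-4/MTT cytopathic-effect assay in human MT-4 lymphocytes. Cells were infected with 100–300 CCID50 of each virus stock in the presence of 5-fold serial drug dilutions. The HIV-1 IIIB wild-type stock was titrated on MT-4 cells. Viability was read spectrophotometrically as formazan from MTT reduction. EC50 is the concentration giving 50% protection against CPE for each strain. Fold-change is mutant-strain EC50 relative to wild-type EC50.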

CYP2D6 = CYP2D6 (Homo sapiens, UniProt P10635); assay: Inhibition of human recombinant CYP2D6 using MFC as substrate at 10 uM incubated for 40 mins by fluorimetry relative to control; assay type: ADME; settings: recombinant CYP2D6, probe MFC; in short: as §2
[8] = Cytotoxicity against human HepG2 cells assessed as reduction in nuclear size at 100 uM after 72 hrs by fluorescent image analysis relative to untreated control; assay type: cell-based; settings: read-out: INH; in short: as §1
[9] = Aqueous solubility in PBS at pH 7.4; assay type: physicochemical
In short: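 Aqueous solubility measured in PBS, pH 7.4, in a standard contract assay.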

HepG2 [10] = assay: Cytotoxicity against human HepG2 cells assessed as increase in membrane permeability at 1 uM after 72 hrs by fluorescent image analysis relative to untreated control; assay type: cell-based; settings: hepg2, 72 h
[11] = Cytotoxicity against human HepG2 cells assessed as reduction in cell number at 1 uM after 72 hrs by fluorescent image analysis relative to untreated control; assay type: cell-based; settings: read-out: INH; in short: as §1
CYP1A2 = target: T1, CYP1A2 (Homo sapiens, UniProt P05177); assay: Inhibition of human recombinant CYP1A2 using CEC as substrate at 10 uM incubated for 30 mins by fluorimetry relative to control; assay type: ADME; settings: recombinant CYP1A2, probe CEC; in short: as §2
T1 sequence (P05177 whole entry): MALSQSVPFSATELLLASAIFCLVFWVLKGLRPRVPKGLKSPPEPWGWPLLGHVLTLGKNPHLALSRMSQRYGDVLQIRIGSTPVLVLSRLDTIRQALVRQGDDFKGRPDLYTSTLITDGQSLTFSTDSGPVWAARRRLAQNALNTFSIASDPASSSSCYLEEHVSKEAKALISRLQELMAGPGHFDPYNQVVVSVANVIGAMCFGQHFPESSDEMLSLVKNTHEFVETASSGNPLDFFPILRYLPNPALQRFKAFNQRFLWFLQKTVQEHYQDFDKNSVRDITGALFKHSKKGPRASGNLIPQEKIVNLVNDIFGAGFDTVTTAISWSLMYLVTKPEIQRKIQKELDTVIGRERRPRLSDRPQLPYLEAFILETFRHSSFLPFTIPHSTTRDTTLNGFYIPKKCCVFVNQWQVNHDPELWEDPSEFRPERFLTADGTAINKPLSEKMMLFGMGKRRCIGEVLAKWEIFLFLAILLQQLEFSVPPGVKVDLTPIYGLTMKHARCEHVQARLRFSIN

[12] = Cytotoxicity against human HepG2 cells assessed as reduction in nuclear size at 1 uM after 72 hrs by fluorescent image analysis relative to untreated control; assay type: cell-based; settings: read-out: INH; in short: as §1
[13] = target: T2, Human immunodeficiency virus type 1 integrase (Human immunodeficiency virus 1, UniProt Q7ZJM1); assay: Inhibition of HIV1 integrase 3'-processing activity using 5'-ACTGCTAGAGATTTTCCACACTGACTAAAAGGGTC-[biotin]3' as substrate incubated for 1 hr by ELISA
[14] = target: T2, Human immunodeficiency virus type 1 integrase; assay: Inhibition of HIV1 integrase using 3'-biotin-labelled and 5'-digoxigenin-labelled oligonucleotide substrate incubated for 1 hr by ELISA
In short: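 ELISA with a 3'-biotin oligo and a 5'-digoxigenin partner oligo. Overall assay uses the full complementary oligo; strand transfer uses a precleaved oligo lacking the 3'-GT. Integrase at 160 nM final, annealed oligos 7 nM, in 10 mM MgCl2, 5 mM DTT, 20 mM HEPES pH 7.5, 0.5% PEG, 15% DMSO. Run 1 h at 37 °C, products denatured with NaOH, detected on avidin plates.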

[15] = Cytotoxicity against human MT4 cells assessed as reduction in cell viability by MTT assay; assay type: cell-based
In short: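 MT-4 cell viability was measured by MTT reduction, run in parallel with the antiviral assay using 5-fold serial compound dilutions. CC50 is the concentration reducing viability by 50%.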

T2 sequence (Q7ZJM1 whole entry): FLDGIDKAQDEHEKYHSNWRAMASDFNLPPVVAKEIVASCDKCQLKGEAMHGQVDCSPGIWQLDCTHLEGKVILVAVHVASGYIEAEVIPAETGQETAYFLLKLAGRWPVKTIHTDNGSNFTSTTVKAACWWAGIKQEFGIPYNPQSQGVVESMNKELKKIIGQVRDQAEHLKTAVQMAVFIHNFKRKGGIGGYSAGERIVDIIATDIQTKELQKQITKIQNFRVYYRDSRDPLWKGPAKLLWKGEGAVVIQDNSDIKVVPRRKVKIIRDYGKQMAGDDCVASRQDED
CYP2C19, sequence (P33261 whole entry, canonical isoform): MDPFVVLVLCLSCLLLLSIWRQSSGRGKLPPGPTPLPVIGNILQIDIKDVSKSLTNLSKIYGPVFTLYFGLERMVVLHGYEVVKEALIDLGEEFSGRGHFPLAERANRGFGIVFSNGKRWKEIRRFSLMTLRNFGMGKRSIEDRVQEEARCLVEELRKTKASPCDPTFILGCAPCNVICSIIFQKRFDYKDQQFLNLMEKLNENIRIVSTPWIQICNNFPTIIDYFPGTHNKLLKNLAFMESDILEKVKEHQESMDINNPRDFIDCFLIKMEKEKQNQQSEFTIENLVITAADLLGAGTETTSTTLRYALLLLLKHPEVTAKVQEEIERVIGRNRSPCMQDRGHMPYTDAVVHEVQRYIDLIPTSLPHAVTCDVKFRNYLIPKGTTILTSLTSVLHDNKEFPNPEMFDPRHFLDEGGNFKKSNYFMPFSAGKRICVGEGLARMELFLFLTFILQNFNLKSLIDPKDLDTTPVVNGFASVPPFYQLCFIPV
CYP2D6, sequence (P10635 whole entry): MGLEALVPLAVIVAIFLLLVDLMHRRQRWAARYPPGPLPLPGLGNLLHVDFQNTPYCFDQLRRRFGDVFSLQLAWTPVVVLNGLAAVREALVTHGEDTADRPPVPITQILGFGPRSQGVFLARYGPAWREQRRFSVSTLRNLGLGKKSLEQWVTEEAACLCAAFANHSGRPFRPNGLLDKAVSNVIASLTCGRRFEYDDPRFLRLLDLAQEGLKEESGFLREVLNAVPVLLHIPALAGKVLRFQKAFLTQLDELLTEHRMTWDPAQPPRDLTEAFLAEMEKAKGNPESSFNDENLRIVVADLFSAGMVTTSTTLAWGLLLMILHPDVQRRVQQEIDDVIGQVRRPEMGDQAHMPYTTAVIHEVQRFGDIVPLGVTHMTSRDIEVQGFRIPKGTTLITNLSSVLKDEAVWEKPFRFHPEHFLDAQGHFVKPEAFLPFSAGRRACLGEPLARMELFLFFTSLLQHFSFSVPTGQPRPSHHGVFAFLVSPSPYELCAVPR

CCCCCCNC(=O)C1C(=O)N(O)C(=O)c2ccccc21 (centres undefined)
inhibition (MDCK-II): 5.3%
cytotoxicity at 72 h, 30 µM [1]: 5.1%
inhibition at 50 min, 10 µM (CYP2C19): 9.3%
Activity (HepG2 [2]): -1.5%
Activity (HepG2 [3]): 32.3%
cytotoxicity at 72 h, 30 µM [4]: 12.1%
pEC50 [5]: 5.57
logD [6]: 1.26
Ratio EC50 [7]: 1
inhibition at 40 min, 10 µM (CYP2D6): 24.6%
cytotoxicity at 72 h, 100 µM [8]: 26.8%
solubility [9]: 160 µM (≈ 48.8 µg/mL)
Activity (HepG2 [10]): 0.1%
cytotoxicity at 72 h, 1 µM [11]: -10%
inhibition at 0.5 h, 10 µM (CYP1A2): 12.7%
cytotoxicity at 72 h, 1 µM [12]: -7%
pIC50 [13]: 6.29
pIC50 [14]: 7.07
CC50 [15]: 57700 nM
